Active and inactive are the calls of the source. The rule behind the calls is not given here.
Experiments:
[1] = molecular target: T1, Peroxisome proliferator-activated receptor gamma (Homo sapiens) (UniProt P37231); assay: Binding affinity to human wild type PPARgamma LBD expressed in COS1 cells co-expressing GAL4 by scintillation proximity assay; format: cell-based; conditions: COS-1
T1 sequence (whole entry): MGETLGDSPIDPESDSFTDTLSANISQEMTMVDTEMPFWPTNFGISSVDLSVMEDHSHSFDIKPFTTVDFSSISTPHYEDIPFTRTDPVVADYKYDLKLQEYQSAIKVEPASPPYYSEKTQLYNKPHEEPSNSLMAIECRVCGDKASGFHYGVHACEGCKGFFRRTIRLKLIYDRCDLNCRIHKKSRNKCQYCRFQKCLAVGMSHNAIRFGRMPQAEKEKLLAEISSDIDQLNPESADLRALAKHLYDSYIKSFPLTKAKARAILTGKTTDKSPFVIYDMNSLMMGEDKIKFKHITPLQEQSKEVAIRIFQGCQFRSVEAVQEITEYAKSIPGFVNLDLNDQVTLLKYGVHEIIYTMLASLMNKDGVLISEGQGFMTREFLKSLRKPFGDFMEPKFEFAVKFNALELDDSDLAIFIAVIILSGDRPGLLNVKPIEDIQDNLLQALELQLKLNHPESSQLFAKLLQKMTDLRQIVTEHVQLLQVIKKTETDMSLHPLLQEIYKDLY

COS-1 = assay: Binding affinity to human PPARgamma LBD Y473A mutant expressed in COS1 cells co-expressing GAL4 by scintillation proximity assay; format: cell-based
Mus musculus [2] = assay: Antidiabetic activity in db/db C57BLKS/J-m +/+ Leprdb mouse assessed as reduction of glucose level at 10 mg/kg, po qd for 10 days measured on 11 relative to control; format: functional; parameters: scale not given: the % may be the effect or the level left
Summary of the method: (§1)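 Male db/db (C57BLKS/J-m +/+Leprdb) mice, 12−13 weeks old, seven per group, chow and water freely available; once-daily oral gavage in 0.25% methylcellulose vehicle for 11 days. Tail blood drawn just before next dose on days 0, 4, 7 and 11 for plasma glucose. Value is percent correction versus vehicle control; mean of n = 7; rosiglitazone 10 mpk positive control.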

[3] = AUC in db/db C57BLKS/J-m +/+ Leprdb mouse at 10 mg/kg, po qd for 10 days measured on day 11; format: ADME, organism-based; parameters: dose 10 mg/kg, route oral; conditions: plasma
Summary of the method: (§2)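 Male db/db (C57BLKS/J-m +/+Leprdb) mice aged 12−13 weeks, seven per group, gavaged once daily with compound in 0.25% methylcellulose vehicle. Total compound exposure measured at study end: plasma acidified with 0.5 M formate buffer pH 3.0, protein precipitated with acetonitrile, quantified by LC−MS−MS against calibration curves in control plasma.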

Mus musculus [4] = assay: Toxicity in po dosed db/db C57BLKS/J-m +/+ Leprdb mouse assessed as increase in water content of epididymal fat pad administered qd for 10 days measured on day 11 by vaccum drying method; format: organism-based; conditions: in vivo, 240 h
Summary of the method: (§3)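 Male db/db mice, seven per group, gavaged daily in 0.25% methylcellulose; after day 11 dosing epididymal fat pads excised, weighed, vacuum centrifugal-dried over 24 h, reweighed to give water content; mean of seven determinations.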

Rattus norvegicus [5] = assay: Antidiabetic activity in obese insulin resistant Zucker fa/fa rat assessed as decrease in free fatty acids level in plasma at 1 to 100 mg/kg qd for 7 days; format: functional, organism-based
Summary of the method: (§4)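 Obese insulin-resistant Zucker fa/fa rats (n = 8) dosed daily for 7 days with vehicle or compound. Tail-nick blood taken 1 day before dosing and 1 day after the seventh dose; plasma insulin by rat insulin RIA, free fatty acids and triglyceride by enzymatic kits per manufacturer instructions.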

Rattus norvegicus [6] = assay: Antidiabetic activity in obese insulin resistant Zucker fa/fa rat assessed as decrease in insulin level in plasma at 1 to 100 mg/kg qd for 7 days; format: functional, organism-based; summary of the method: as §4
Rattus norvegicus [7] = assay: Antidiabetic activity in obese insulin resistant Zucker fa/fa rat assessed as decrease in triglyceride level in plasma at 1 to 100 mg/kg qd for 7 days; format: functional, organism-based; summary of the method: as §4
Rattus norvegicus [8] = assay: Antidiabetic activity in obese insulin resistant Zucker fa/fa rat assessed as decrease in insulin level in plasma administered qd for 7 days
[9] = molecular target: T2, Peroxisome proliferator-activated receptor gamma (Homo sapiens, UniProt P37231); assay: Binding affinity to human PPARgamma by scintillation proximity assay
T2 sequence (P37231 whole entry): T1 sequence (whole entry)
Summary of the method: (§5)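 Scintillation proximity binding assay on PPAR receptors giving IC50; mean of three determinations.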

[10] = molecular target: T2, Peroxisome proliferator-activated receptor gamma; assay: Agonist activity at human PPARgamma expressed in COS-1 cells co-expressing with Gal4 by transactivation assay; format: functional, cell-based
Summary of the method: (§6)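 GAL4-PPAR chimeric receptor transactivation in transiently co-transfected COS-1 cells with a GAL4-responsive reporter; potency as EC50 and maximum activation expressed relative to rosiglitazone; triplicate, mean reported.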

[11] = molecular target: T3, Peroxisome proliferator-activated receptor alpha (Homo sapiens, UniProt Q07869); assay: Binding affinity to human PPARalpha expressed in COS-1 by scintillation proximity assay; summary of the method: as §5
T3 sequence (Q07869 whole entry): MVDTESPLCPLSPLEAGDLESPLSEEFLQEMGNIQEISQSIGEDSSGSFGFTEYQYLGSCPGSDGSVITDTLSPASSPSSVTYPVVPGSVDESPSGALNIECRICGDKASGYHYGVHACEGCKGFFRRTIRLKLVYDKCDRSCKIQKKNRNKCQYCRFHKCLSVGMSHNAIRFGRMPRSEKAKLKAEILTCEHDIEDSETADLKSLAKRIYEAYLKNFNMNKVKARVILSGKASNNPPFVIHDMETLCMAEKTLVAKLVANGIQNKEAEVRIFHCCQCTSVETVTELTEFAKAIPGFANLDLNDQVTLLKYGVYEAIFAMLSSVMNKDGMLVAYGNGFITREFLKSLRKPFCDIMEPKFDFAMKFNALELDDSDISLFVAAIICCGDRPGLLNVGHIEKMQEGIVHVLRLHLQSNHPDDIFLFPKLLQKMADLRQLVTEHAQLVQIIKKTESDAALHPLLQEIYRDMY

[12] = molecular target: T4, Peroxisome proliferator-activated receptor delta (Homo sapiens, UniProt Q03181); assay: Binding affinity to PPARdelta by scintillation proximity assay; summary of the method: as §5
T4 sequence (Q03181 whole entry): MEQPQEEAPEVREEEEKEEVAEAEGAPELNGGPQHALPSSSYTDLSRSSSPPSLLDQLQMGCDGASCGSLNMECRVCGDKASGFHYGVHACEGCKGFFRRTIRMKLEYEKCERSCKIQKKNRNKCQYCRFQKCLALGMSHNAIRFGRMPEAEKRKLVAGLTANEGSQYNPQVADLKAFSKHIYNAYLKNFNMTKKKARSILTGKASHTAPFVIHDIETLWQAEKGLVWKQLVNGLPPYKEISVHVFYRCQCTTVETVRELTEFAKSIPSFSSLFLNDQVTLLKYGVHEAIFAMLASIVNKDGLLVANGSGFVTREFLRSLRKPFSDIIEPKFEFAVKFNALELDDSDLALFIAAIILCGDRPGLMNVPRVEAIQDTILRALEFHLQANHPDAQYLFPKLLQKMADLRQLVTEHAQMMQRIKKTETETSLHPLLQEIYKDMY

[13] = Drug uptake in db/db C57BLKS/J-m +/+ Leprdb mouse at 10 mg/kg, po qd for 10 days measured in day 11 by LC-MS/MS analysis; format: ADME, organism-based; parameters: dose 10 mg/kg, route oral; conditions: in vivo; summary of the method: as §2
Rattus norvegicus [14] = assay: Dose normalized AUC in rat at 2 mg/kg, po by LC-MS/MS analysis; format: ADME, organism-based; parameters: dose 2 mg/kg, route oral; conditions: in vivo
Summary of the method: (§7)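 Rat pharmacokinetics: 2 mpk oral in 5% methylcellulose, 0.5 mpk iv in ethanol/PEG400/water (1/4/5). Blood sampled at set intervals; plasma acidified with 0.5 M formate buffer pH 3.0, acetonitrile-precipitated, quantified by LC−MS−MS against spiked control-plasma calibration curves.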

Rattus norvegicus [15] = assay: Plasma clearance in rat at 0.5 mg/kg, iv and 2 mg/kg, po by LC-MS/MS analysis; format: ADME, organism-based; conditions: in vivo; summary of the method: as §7
[16] = Half life in rat at 0.5 mg/kg, iv and 2 mg/kg, po by LC-MS/MS analysis; format: ADME, organism-based; conditions: in vivo; summary of the method: as §7
[17] = Oral bioavailability in rat at 2 mg/kg by LC-MS/MS analysis; format: ADME, organism-based; conditions: in vivo; summary of the method: as §7
Mus musculus [18] = assay: Toxicity in db/db C57BLKS/J-m +/+ Leprdb mouse assessed as increase in water content of epididymal fat pad at 10 to 50 mg/kg, po qd for 10 days measured on day 11 by vaccum drying method; format: organism-based; parameters: dose 10-50 mg/kg, route oral; conditions: in vivo, 240 h; summary of the method: as §3
[19] = molecular target: T1, Peroxisome proliferator-activated receptor gamma (Homo sapiens); assay: Agonist activity at human PPARgamma expressed in COS-1 cells co-expressing with Gal4 by transactivation assay relative to rosiglitazone; format: functional, cell-based; summary of the method: as §6
[20] = molecular target: T2, Peroxisome proliferator-activated receptor gamma; assay: Partial agonist activity at human PPARgamma LBD assessed as activation of CBP1-453 by HTRF assay; format: functional
[21] = molecular target: T2, Peroxisome proliferator-activated receptor gamma; assay: Partial agonist activity at human PPARgamma LBD assessed as activation of PGC1 by HTRF assay; format: functional
[22] = molecular target: T2, Peroxisome proliferator-activated receptor gamma; assay: Partial agonist activity at human PPARgamma LBD assessed as activation of Src-1 by HTRF assay; format: functional
[23] = molecular target: T2, Peroxisome proliferator-activated receptor gamma; assay: Partial agonist activity at human PPARgamma LBD assessed as activation of PBP by HTRF assay; format: functional
Mus musculus [24] = assay: Antidiabetic activity in db/db C57BLKS/J-m +/+ Leprdb mouse assessed as reduction of glucose level at 30 mg/kg, po qd for 10 days measured on 11 relative to control; format: functional; parameters: scale not given: the % may be the effect or the level left; summary of the method: as §1
Mus musculus [25] = assay: Antidiabetic activity in db/db C57BLKS/J-m +/+ Leprdb mouse assessed as reduction of glucose level at 20 mg/kg, po qd for 10 days measured on 11 relative to control; format: functional; parameters: scale not given: the % may be the effect or the level left; summary of the method: as §1

Row | Structure (SMILES) | Activity [1] | Activity (COS-1) | Activity (Mus musculus [2]) [%] | IC50 [9] [nM] | EC50 [10] [nM] | IC50 [11] [nM] | IC50 [12] [nM] | AUC at 240 h [13] [µM·h] | AUC/dose (Rattus norvegicus [14]) [µM·kg·h/mg] | clearance (Rattus norvegicus [15]) [mL/min/kg] | half-life [16] [h] | bioavailability [17] [%] | Emax [19] [%] | EC50 [20] [nM] | EC50 [21] [nM] | EC50 [22] [nM] | EC50 [23] [nM] | further results
1 | CN(CCOc1ccc(CC2SC(=O)NC2=O)cc1)c1ccccn1 (stereo not drawn) [ROSIGLITAZONE] | Active | inactive | 60 |  |  |  |  |  |  |  |  |  |  |  |  |  |  | AUC at 240 h [3]: 220 µM·h; Activity (Mus musculus [4]): Dose-dependent effect; Activity (Rattus norvegicus [5]): Active; Activity (Rattus norvegicus [6]): Active; Activity (Rattus norvegicus [7]): Active; ED50 (Rattus norvegicus [8]): 312 µM·h
2 | C[C@]1(c2cccc(Cn3c(=O)n(-c4noc5cc(Cl)ccc45)c4ccccc43)c2)OC(O)=NC1=O |  |  |  | 49.1 | 102 | > 50000 | > 50000 | 1160 | 1.9 | 26.5 | 3 | 117 |  |  |  |  |  | Activity (Mus musculus [18]): Non-toxic
3 | COc1ccc2c(-n3c(=O)n(Cc4ccc(Cl)c(O[C@H](C)C(=O)O)c4)c4ccccc43)noc2c1 |  |  |  | 6.9 | 28.1 | > 50000 | > 50000 | 576 | 1.5 | 11.4 | 5 | 48 | 31 | > 50000 | 2 | > 50000 | 3 | Activity (Mus musculus [24]): 39%
4 | C[C@]1(c2cccc(Cn3c(=O)n(-c4noc5cc(Cl)ccc45)c4ccccc43)c2)OC(=O)NC1=O | Active | Active | 84 |  |  |  |  |  |  |  |  |  | 101 |  |  |  |  | 
5 | COc1ccc2c(-n3c(=O)n(Cc4cc([C@@]5(C)OC(=O)NC5=O)ccc4Cl)c4ccccc43)noc2c1 |  |  |  | 9.9 | 9.1 | > 50000 | > 50000 | 104 | 0.8 | 29.7 | 3.8 | 49 | 26 | > 50000 | 2 | > 50000 | 1820 | Activity (Mus musculus [25]): 29%
